# Reference: paper PMC8591627 (ACS infectious diseases, 2021)
# “And” between values parts separate entries of the source, which are not always exact repeats. Equal entries are not always repeated.
# Columns and labels:
# LAC yceI::Tn azoR1 = assay: MIC; type: cell-based, Staphylococcus aureus
# Summary of the method: (§1)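 Overnight cultures were grown in 5 mL Mueller-Hinton at 37 °C with shaking at 200 rpm. They were diluted 1/1000 into 96-well plates holding serial dilutions of test compound in Mueller-Hinton broth. Plates were sealed against drying and incubated statically at 37 °C for 18 h before reading. All strains are isogenic and in the LAC background.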
# S. aureus (ATCC 43300) [1] = assay: Membrane depolarization assay; type: cell-based, Staphylococcus aureus; settings: 4.5x MIC, 10 min; positive control sodium deoxycholate
# Summary of the method: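 ATCC 43300 was grown from a single colony in Mueller-Hinton to OD600 0.5, then loaded with DiBAC4 (final 20 μg/mL) for 5 min. Bacteria plus dye received test compound at 4.5x MIC; controls were no addition (negative) and 0.05% w/v sodium deoxycholate (positive). Fluorescence (ex 490/em 510 nm) was read every 5 s for 10 min, in triplicate.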
# MRSA ATCC 43300 = assay: MIC, drug susceptibility assay; type: cell-based, Staphylococcus aureus; settings: 18 h, 37 °C, visual inspection
# LAC yceI::Tn azoR1 pCM28 = assay: MIC; type: cell-based, Staphylococcus aureus
# Summary of the method: as §1
# [2] = system: S. aureus LAC yceI::Tn pLL39_yceI2; assay: MIC; type: cell-based, Staphylococcus aureus; settings: genotype yceI::Tn pLL39_yceI2, LAC background
# S. aureus (ATCC 43300) [3] = assay: Nitric oxide release assay, DAF-FM diacetate; type: cell-based, Staphylococcus aureus; settings: 100 μM, over 2 h; positive control DEA-NONOate
# Summary of the method: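 ATCC 43300 in Mueller-Hinton medium at OD600 0.2 was loaded with 10 μM DAF-FM diacetate for 30 min in the dark. Cells were then exposed to 100 μM test compound or 100 μM DEA-NONOate for 120 min. Controls were medium alone, bacteria alone, and bacteria with dye. Fluorescence (ex 495/em 515 nm) was read in triplicate.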
# [4] = system: S. aureus LAC pLL39_yceI2; assay: MIC; type: cell-based, Staphylococcus aureus; settings: genotype pLL39_yceI2, LAC background
# [5] = system: LAC yceI::Tn azoR1 pCM28_azoR; assay: MIC; type: cell-based, Staphylococcus aureus
# Summary of the method: as §1
# LAC yceI::Tn strain = assay: Selection of spontaneous resistant mutants, frequency; type: cell-based, Staphylococcus aureus
# VRSA strains = assay: MIC versus VRSA clinical isolates; type: cell-based, Staphylococcus aureus; settings: five clinical isolates of VRSA
# Vero cells = type: cell-based; settings: 72 h
# S. aureus LAC pLL39_yceI = assay: MIC; type: cell-based, Staphylococcus aureus; settings: genotype pLL39_yceI, LAC background
# LAC yceI::Tn azoR2 = assay: MIC; type: cell-based, Staphylococcus aureus
# Summary of the method: as §1
# VISA strains = assay: MIC versus VISA clinical isolates; type: cell-based, Staphylococcus aureus; settings: six clinical isolates of VISA
# LAC yceI::Tn azoR4 = assay: MIC; type: cell-based, Staphylococcus aureus; settings: genotype yceI::Tn azoR4
# [6] = system: S. aureus LAC pLL39_yceI1; assay: MIC; type: cell-based, Staphylococcus aureus; settings: genotype pLL39_yceI1, LAC background
# [7] = system: LAC yceI::Tn azoR4 pCM28_azoR; assay: MIC; type: cell-based, Staphylococcus aureus
# Summary of the method: as §1
# S. aureus (ATCC 43300) [8] = assay: Nitric oxide release assay, Griess reagent; type: cell-based, Staphylococcus aureus; settings: 100 μM, over 48 h; positive control DEA-NONOate
# Summary of the method: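 ATCC 43300 was grown in Mueller-Hinton medium to OD600 0.4 and split three ways: untreated, 100 μM test compound, or 100 μM DEA-NONOate. At 24 and 48 h, samples were centrifuged and supernatants were mixed with fresh Griess reagent for 30 min at room temperature. Absorbance at 548 nm was converted to nitrite against sodium nitrite standards (50–0.78 μM, 2-fold) made in medium.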
# [9] = system: JSF-3151–resistant strains; assay: MIC versus JSF-3151-resistant strains compared to the parental strain; type: cell-based, Staphylococcus aureus; settings: yceI promoter mutants versus parent
# LAC yceI::Tn azoR4 pCM28 = assay: MIC; type: cell-based, Staphylococcus aureus
# Summary of the method: as §1
# MRSA COL strain = assay: Mouse peritonitis-sepsis model; type: in vivo, Staphylococcus aureus; settings: single dose 24 mg/kg intraperitoneal, 1 h post-infection
# MRSA strain LAC = assay: Selection of spontaneous resistant mutants, frequency; type: cell-based, Staphylococcus aureus; settings: 8x MIC, 3 d incubation
# [10] = system: S. aureus LAC yceI::Tn pLL39; assay: MIC; type: cell-based, Staphylococcus aureus; settings: genotype yceI::Tn pLL39, LAC background
# LAC azoR::Tn = assay: MIC; type: cell-based, Staphylococcus aureus; settings: genotype azoR::Tn, LAC background
# Summary of the method: as §1
# [11] = system: S. aureus LAC pLL39_yceI3; assay: MIC; type: cell-based, Staphylococcus aureus; settings: genotype pLL39_yceI3, LAC background
# [12] = system: LAC yceI::Tn azoR2 pCM28_azoR; assay: MIC; type: cell-based, Staphylococcus aureus
# Summary of the method: as §1
# LAC yceI::Tn azoR3 = assay: MIC; type: cell-based, Staphylococcus aureus
# LAC yceI::Tn pCM28 = assay: MIC; type: cell-based, Staphylococcus aureus
# Summary of the method: as §1
# MRSA culture = assay: Time-kill curve; type: cell-based, Staphylococcus aureus
# S. aureus LAC pLL39 = assay: MIC; type: cell-based, Staphylococcus aureus; settings: genotype pLL39, LAC background
compound,measurement,setting,value
O=C(Nc1cc(Cl)cc2cccnc12)c1ccc([N+](=O)[O-])s1 [JSF-3151],MIC shift versus yceI::Tn parental strain,LAC yceI::Tn azoR1; azoR1 (Trp100stop),15 fold
same,MIC,LAC yceI::Tn azoR1; genotype yceI::Tn azoR1,12 mg/L
same,membrane depolarization (DiBAC4 fluorescence),S. aureus (ATCC 43300) [1],failed to compromise the cell membrane
same,MRSA ATCC 43300 MIC,MRSA ATCC 43300,4.0 μg/mL and 12 μM
same,MRSA ATCC 43300 MIC,MRSA ATCC 43300; listed as Z296972134 (3151),4.0 μg/mL and 12 μM
same,MIC,LAC yceI::Tn azoR1 pCM28,>50 mg/L
same,MIC,[2],50 mg/L
same,intrabacterial NO• release (DAF-FM),S. aureus (ATCC 43300) [3],neither DAF-FM (over 2 h) nor the Griess reagent (over 48 h) evidenced NO• production
same,MIC,[4],50 mg/L
same,MIC,[5],3.1 mg/L
same,frequency of heritable resistance,LAC yceI::Tn strain,approximately 3 x 10^−8
same,MIC versus VRSA compared to MRSA,VRSA strains,even greater potency
same,Vero cell CC50,Vero cells,> 50 mg/L
same,CC50,Vero cells; read-out: Vero cell CC50,> 150 µM
same,MIC,S. aureus LAC pLL39_yceI,6.2 mg/L
same,MIC shift versus yceI::Tn parental strain,LAC yceI::Tn azoR2; azoR2 (Trp60stop),32 fold
same,MIC,LAC yceI::Tn azoR2; genotype yceI::Tn azoR2,25 mg/L
same,MIC versus VISA compared to MRSA,VISA strains,even greater potency
same,MIC,LAC yceI::Tn azoR4,25 mg/L
same,MIC,[6],50 mg/L
same,MIC,[7],1.5 mg/L
same,NO• production as nitrite in supernatant (Griess reagent),S. aureus (ATCC 43300) [8],neither DAF-FM (over 2 h) nor the Griess reagent (over 48 h) evidenced NO• production
same,loss of susceptibility of three representative mutants,[9],> 16 fold
same,MIC,LAC yceI::Tn azoR4 pCM28,25 mg/L
same,mice surviving 3 d post-administration,MRSA COL strain,2 out of 12
same,survival 3 d post-administration,MRSA COL strain,16.7%
same,frequency of resistant mutants,MRSA strain LAC,6 x 10^−8
same,MIC,[10],0.78 mg/L
same,MIC,LAC azoR::Tn,50 mg/L
same,MIC,[11],50 mg/L
same,MIC,[12],1.5 mg/L
same,MIC shift versus yceI::Tn parental strain,LAC yceI::Tn azoR3; azoR3 (Thr121Ile),64 fold
same,MIC,LAC yceI::Tn azoR3; genotype yceI::Tn azoR3,>50 mg/L
same,MIC,LAC yceI::Tn pCM28,0.78 mg/L
same,time to sterilize a MRSA culture,MRSA culture; 1x MIC,≤ 4 h
same,speed of sterilization relative to vancomycin,MRSA culture; both at 1x MIC,more than six times faster than vancomycin
same,MIC,S. aureus LAC pLL39,6.2 mg/L
